By GI50 is commonly meant the concentration giving 50% growth inhibition. The term MIC denotes the smallest concentration in the dilution series that meets the test's criterion for growth inhibition. A lower MIC goes with greater potency.

Among the data in ChEMBL document CHEMBL3112463, “Synthesis and biological activity of polyalthenol and pentacyclindole analogues” (2014) are GI50 and MIC values, retold here.

Holding throughout (format): functional
One experiment relates to T47D. Put plainly: Antiproliferative activity against human T47D cells assessed as growth inhibition after 48 hrs by SRB assay. In a few lines: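 T-47D cells grown at 37 °C, 5% CO₂ in serum- and 2 mM L-glutamine-containing medium. Trypsinized, viability >97% by trypan blue, seeded at 15,000 cells/well. Compounds added day 1 in triplicate dilutions (DMSO vehicle 0.25% v/v as control) for 48 h. Cold 50% TCA fixation 60 min at 4 °C, SRB read at 492 nm with blank correction.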
Background: In SRB staining, fixed cells bind dye roughly in proportion to their protein.

For the next experiment, the system named is WiDr. Put plainly: Antiproliferative activity against human WiDr cells assessed as growth inhibition after 48 hrs by SRB assay. An outline of the steps: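 WiDr cells seeded at 20,000 cells/well after trypsinization into antibiotic-containing medium (trypan blue viability >97%). Culture at 37 °C, 5% CO₂ with foetal calf serum and 2 mM L-glutamine. Exposure to triplicate compound dilutions from DMSO stocks (0.25% v/v DMSO control) started day 1, lasting 48 h. Fixed with ice-cold 50% TCA, 60 min at 4 °C, then SRB, OD 492 nm background-subtracted.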

Experiment [1] is described as follows: Antiproliferative activity against human HBL100 cells assessed as growth inhibition after 48 hrs by SRB assay. The conditions noted are these: HBL-100, 48 h. An outline of the steps: (§1)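 Cells maintained at 37 °C, 5% CO₂ in medium with foetal calf serum and 2 mM L-glutamine. Trypsinized into antibiotic medium, >97% viable by trypan blue, plated at 10,000 cells/well. Triplicate dilutions from DMSO stocks (0.25% v/v DMSO control) added on day 1 for 48 h. TCA fixation (50%, 4 °C, 60 min), SRB stain, OD 492 nm corrected for medium-only blank.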

For the next experiment, the system named is SW1573. As to the kind of experiment: Antiproliferative activity against human SW1573 cells assessed as growth inhibition after 48 hrs by SRB assay. As to conditions: SW1573, 48 h. An outline of the steps: as §1
For a further experiment, the system named is Staphylococcus aureus. Put plainly: Antimicrobial activity against Staphylococcus aureus ATCC 29213 after 24 hrs by broth microdilution method. The conditions noted are these: ATCC 29213, 24 h. An outline of the steps: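 Bacteria grown on nutrient agar at 35–37 °C for 24 h, then suspended in normal saline to approx. […] by matching to 0.5 McFarland standard. Broth microdilution in Mueller Hinton broth with growth and sterility controls, compounds first dissolved in DMSO.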
On the technique in general: Broth dilution looks for growth in wells or tubes with falling amounts of substance.

For the next experiment, the system named is HeLa. Put plainly: Antiproliferative activity against human HeLa cells assessed as growth inhibition after 48 hrs by SRB assay. In a few lines: as §1
The subject of the next experiment is A549. Put plainly: Antiproliferative activity against human A549 cells assessed as growth inhibition after 48 hrs by SRB assay. As to conditions: A549, 48 h. An outline of the steps: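 Cells kept in medium with foetal calf serum and 2 mM L-glutamine at 37 °C, 5% CO₂. Trypsinized, resuspended in penicillin/streptomycin medium, >97% trypan blue viability, seeded at 10,000 cells/well. Compounds from DMSO stocks (0.25% v/v DMSO control), triplicate dilutions, added day 1 for 48 h. Fixed with cold 50% TCA for 60 min at 4 °C, then SRB staining, OD 492 nm, background corrected.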

In brackets after ≈: the same amount, converted by molar mass.

Turning to `COC(=O)[C@@]1(C)CCC=C2[C@@H]1CC[C@@H](C)[C@]2(C)Cc1c(C=O)[nH]c2ccccc12`, the GI50 in the experiment with T47D is 17 µM; in the experiment on WiDr it was 20 µM; in experiment [1] it was 7.5 µM; with SW1573, 7.9 µM; in the experiment on HeLa it was 4.4 µM; in the experiment on A549, 45 µM. Further, it took 50 µM (≈ 19.7 µg/mL) to inhibit growth in the experiment on Staphylococcus aureus (MIC).
As for `COC(=O)[C@@]1(C)CC[C@@H]2C3=C1CC[C@@H](C)[C@]3(C)Cc1c2[nH]c2ccccc12`, the GI50 in the experiment with T47D is 3.4 µM; in the experiment on WiDr it was 4 µM; in experiment [1] it was 3.5 µM; with SW1573, 8.3 µM; with HeLa, 3.2 µM; in the experiment on A549 it was 4.6 µM.
As to `COC(=O)[C@@]1(C)CC[C@@H]2C3=C1CC[C@@H](C)[C@]3(C)Cc1c2[nH]c2ccc(OC)cc12`, the GI50 turned out to be 6.5 µM with T47D; 1.2 µM with WiDr; 5 µM in experiment [1]; 5.9 µM with SW1573; 3.9 µM in the experiment with HeLa; 7.7 µM in the experiment with A549.
